# Assay results from publication PMC6360136 (Investigational new drugs, 2018).
# Columns and labels:
# [1] = Tissue distribution and pharmacokinetic study; assay type: in vivo; conditions: single 1 mg/kg, NSG mice
# How it was run: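 Female NSG mice (4–10 weeks) received a single 1 mg/kg dose, either i.v. in 10% EtOH/5% Tween-80/85% saline or i.p. in DMSO; 3 mice per time point. Plasma and tissues were collected at 10 min and 1, 3, 8, 24 and 48 h. Tissues were homogenised in PBS, proteins precipitated in acetonitrile/methanol with harmine internal standard, and samples quantified by positive-ESI MRM LC-MS/MS against matrix calibration curves. PK parameters came from noncompartmental analysis.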
# [2] = system: orthotopic pancreatic patient-derived xenograft (PDX) tumor; experiment: In vivo efficacy study in orthotopic pancreatic PDX mouse model; conditions: 0.25 mg/kg i.p. every other day, NSG mice
# How it was run: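 A surgically resected human pancreatic ductal adenocarcinoma was expanded as 3 × 3 mm flank implants in female NSG mice and passaged at 2.0 cm. Second-generation tumour was then implanted orthotopically. On postoperative day 45 (palpable, 3–4 mm), mice were randomised to test compound 0.25 mg/kg i.p. or DMSO control every other day until endpoint. Diameter was measured by calipers and ultrasound every 3–5 days and volume calculated from it. Analysis used repeated-measures two-way ANOVA with Sidak tests.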
# [3] = system: orthotopic pancreatic PDX tumor; experiment: TUNEL staining of PDX tumors; assay type: in vivo, NSG mice; conditions: PDX tumors at euthanasia, 0.25 mg/kg i.p. every other day, vs vehicle
# How it was run: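 Orthotopic PDX mice received test compound 0.25 mg/kg i.p. or DMSO every other day. At endpoint, tumours were formalin-fixed and paraffin-embedded, and 5 micron sections were cut. Sections were stained for Ki-67 (proliferation) or by TUNEL (apoptosis). Ki-67 was scored as the average number of positive cells per high-power field by image analysis.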
compound,measurement,setting,value
"CC[C@H](C)[C@@H]1C(=O)N2CCC[C@@H]2C(=O)O[C@H](C(C)(C)C)C[C@@H](C)C[C@@H](O)C(C)(C)C2=N[C@H](CCC(=O)N[C@@H](Cc3ccc(OC)cc3)C(=O)N(C)[C@@H](C)C(=O)N1C)CS2 [Apra S10, apratoxin S10]",AUC (area under the concentration-time curve to infinity),"[1]; Brain, IP",3067 ng·h/mL
same,AUCt (area under the concentration-time curve),"[1]; Brain, IP",727 ng·h/mL
same,CL/F (clearance),"[1]; Brain, IP",5.43 mL/min/kg
same,Cmax (peak concentration),"[1]; Brain, IP",18 ng/mL
same,Ke (elimination rate constant),"[1]; Brain, IP",0.006 h⁻¹
same,MRT (mean residence time),"[1]; Brain, IP",170.68 h
same,Tmax (time to peak concentration),"[1]; Brain, IP",0.17 h
same,Vz/F (volume of distribution),"[1]; Brain, IP",55.015 L/kg
same,t1/2 (half-life),"[1]; Brain, IP",116.95 h
same,AUC (area under the concentration-time curve to infinity),"[1]; Brain, IV",2442 ng·h/mL
same,AUCt (area under the concentration-time curve),"[1]; Brain, IV",874 ng·h/mL
same,CL/F (clearance),"[1]; Brain, IV",6.82 mL/min/kg
same,Cmax (peak concentration),"[1]; Brain, IV",63 ng/mL
same,Ke (elimination rate constant),"[1]; Brain, IV",0.009 h⁻¹
same,MRT (mean residence time),"[1]; Brain, IV",110.88 h
same,Tmax (time to peak concentration),"[1]; Brain, IV",0.17 h
same,Vz/F (volume of distribution),"[1]; Brain, IV",46.571 L/kg
same,t1/2 (half-life),"[1]; Brain, IV",78.84 h
same,AUC (area under the concentration-time curve to infinity),"[1]; Kidney, IP",5559 ng·h/mL
same,AUCt (area under the concentration-time curve),"[1]; Kidney, IP",4508 ng·h/mL
same,CL/F (clearance),"[1]; Kidney, IP",3 mL/min/kg
same,Cmax (peak concentration),"[1]; Kidney, IP",403 ng/mL
same,Ke (elimination rate constant),"[1]; Kidney, IP",0.036 h⁻¹
same,MRT (mean residence time),"[1]; Kidney, IP",25.57 h
same,Tmax (time to peak concentration),"[1]; Kidney, IP",1.00 h
same,Vz/F (volume of distribution),"[1]; Kidney, IP",5.02 L/kg
same,t1/2 (half-life),"[1]; Kidney, IP",19.34 h
same,AUC (area under the concentration-time curve to infinity),"[1]; Kidney, IV",3345 ng·h/mL
same,AUCt (area under the concentration-time curve),"[1]; Kidney, IV",3285 ng·h/mL
same,CL/F (clearance),"[1]; Kidney, IV",4.98 mL/min/kg
same,Cmax (peak concentration),"[1]; Kidney, IV",753 ng/mL
same,Ke (elimination rate constant),"[1]; Kidney, IV",0.077 h⁻¹
same,MRT (mean residence time),"[1]; Kidney, IV",9.34 h
same,Tmax (time to peak concentration),"[1]; Kidney, IV",0.17 h
same,Vz/F (volume of distribution),"[1]; Kidney, IV",3.892 L/kg
same,t1/2 (half-life),"[1]; Kidney, IV",9.03 h
same,AUC (area under the concentration-time curve to infinity),"[1]; Liver, IP",7951 ng·h/mL
same,AUCt (area under the concentration-time curve),"[1]; Liver, IP",7485 ng·h/mL
same,CL/F (clearance),"[1]; Liver, IP",2.1 mL/min/kg
same,Cmax (peak concentration),"[1]; Liver, IP",945 ng/mL
same,Ke (elimination rate constant),"[1]; Liver, IP",0.067 h⁻¹
same,MRT (mean residence time),"[1]; Liver, IP",12.77 h
same,Tmax (time to peak concentration),"[1]; Liver, IP",0.17 h
same,Vz/F (volume of distribution),"[1]; Liver, IP",1.865 L/kg
same,t1/2 (half-life),"[1]; Liver, IP",10.28 h
same,AUC (area under the concentration-time curve to infinity),"[1]; Liver, IV",6560 ng·h/mL
same,AUCt (area under the concentration-time curve),"[1]; Liver, IV",6095 ng·h/mL
same,CL/F (clearance),"[1]; Liver, IV",2.53 mL/min/kg
same,Cmax (peak concentration),"[1]; Liver, IV",1127 ng/mL
same,Ke (elimination rate constant),"[1]; Liver, IV",0.056 h⁻¹
same,MRT (mean residence time),"[1]; Liver, IV",14.08 h
same,Tmax (time to peak concentration),"[1]; Liver, IV",0.17 h
same,Vz/F (volume of distribution),"[1]; Liver, IV",2.741 L/kg
same,t1/2 (half-life),"[1]; Liver, IV",12.46 h
same,AUC (area under the concentration-time curve to infinity),"[1]; Lung, IP",3310 ng·h/mL
same,AUCt (area under the concentration-time curve),"[1]; Lung, IP",2321 ng·h/mL
same,CL/F (clearance),"[1]; Lung, IP",5.03 mL/min/kg
same,Cmax (peak concentration),"[1]; Lung, IP",210 ng/mL
same,Ke (elimination rate constant),"[1]; Lung, IP",0.023 h⁻¹
same,MRT (mean residence time),"[1]; Lung, IP",38.38 h
same,Tmax (time to peak concentration),"[1]; Lung, IP",0.17 h
same,Vz/F (volume of distribution),"[1]; Lung, IP",13.044 L/kg
same,t1/2 (half-life),"[1]; Lung, IP",29.93 h
same,AUC (area under the concentration-time curve to infinity),"[1]; Lung, IV",2768 ng·h/mL
same,AUCt (area under the concentration-time curve),"[1]; Lung, IV",2273 ng·h/mL
same,CL/F (clearance),"[1]; Lung, IV",6.02 mL/min/kg
same,Cmax (peak concentration),"[1]; Lung, IV",329 ng/mL
same,Ke (elimination rate constant),"[1]; Lung, IV",0.041 h⁻¹
same,MRT (mean residence time),"[1]; Lung, IV",24.55 h
same,Tmax (time to peak concentration),"[1]; Lung, IV",0.17 h
same,Vz/F (volume of distribution),"[1]; Lung, IV",8.837 L/kg
same,t1/2 (half-life),"[1]; Lung, IV",16.95 h
same,AUC (area under the concentration-time curve to infinity),"[1]; Pancreas, IP",60205 ng·h/mL
same,AUCt (area under the concentration-time curve),"[1]; Pancreas, IP",54532 ng·h/mL
same,CL/F (clearance),"[1]; Pancreas, IP",0.283 mL/min/kg
same,Cmax (peak concentration),"[1]; Pancreas, IP",2883 ng/mL
same,Ke (elimination rate constant),"[1]; Pancreas, IP",0.051 h⁻¹
same,MRT (mean residence time),"[1]; Pancreas, IP",17.46 h
same,Tmax (time to peak concentration),"[1]; Pancreas, IP",3.00 h
same,Vz/F (volume of distribution),"[1]; Pancreas, IP",0.323 L/kg
same,t1/2 (half-life),"[1]; Pancreas, IP",13.49 h
same,AUC (area under the concentration-time curve to infinity),"[1]; Pancreas, IV",49289 ng·h/mL
same,AUCt (area under the concentration-time curve),"[1]; Pancreas, IV",45982 ng·h/mL
same,CL/F (clearance),"[1]; Pancreas, IV",0.333 mL/min/kg
same,Cmax (peak concentration),"[1]; Pancreas, IV",2348 ng/mL
same,Ke (elimination rate constant),"[1]; Pancreas, IV",0.059 h⁻¹
same,MRT (mean residence time),"[1]; Pancreas, IV",14.80 h
same,Tmax (time to peak concentration),"[1]; Pancreas, IV",8.00 h
same,Vz/F (volume of distribution),"[1]; Pancreas, IV",0.342 L/kg
same,t1/2 (half-life),"[1]; Pancreas, IV",11.70 h
same,AUC (area under the concentration-time curve to infinity),"[1]; Plasma, IP",1292 ng·h/mL
same,AUCt (area under the concentration-time curve),"[1]; Plasma, IP",1251 ng·h/mL
same,CL/F (clearance),"[1]; Plasma, IP",12.9 mL/min/kg
same,Cmax (peak concentration),"[1]; Plasma, IP",775 ng/mL
same,Ke (elimination rate constant),"[1]; Plasma, IP",0.082 h⁻¹
same,MRT (mean residence time),"[1]; Plasma, IP",6.54 h
same,Tmax (time to peak concentration),"[1]; Plasma, IP",0.17 h
same,Vz/F (volume of distribution),"[1]; Plasma, IP",9.49 L/kg
same,t1/2 (half-life),"[1]; Plasma, IP",8.50 h
same,AUC (area under the concentration-time curve to infinity),"[1]; Plasma, IV",1303 ng·h/mL
same,AUCt (area under the concentration-time curve),"[1]; Plasma, IV",1287 ng·h/mL
same,CL/F (clearance),"[1]; Plasma, IV",12.8 mL/min/kg
same,Cmax (peak concentration),"[1]; Plasma, IV",1072 ng/mL
same,Ke (elimination rate constant),"[1]; Plasma, IV",0.089 h⁻¹
same,MRT (mean residence time),"[1]; Plasma, IV",4.20 h
same,Tmax (time to peak concentration),"[1]; Plasma, IV",0.17 h
same,Vz/F (volume of distribution),"[1]; Plasma, IV",8.616 L/kg
same,t1/2 (half-life),"[1]; Plasma, IV",7.78 h
same,AUC (area under the concentration-time curve to infinity),"[1]; Salivary gland, IP",19233 ng·h/mL
same,AUCt (area under the concentration-time curve),"[1]; Salivary gland, IP",13009 ng·h/mL
same,CL/F (clearance),"[1]; Salivary gland, IP",0.867 mL/min/kg
same,Cmax (peak concentration),"[1]; Salivary gland, IP",556 ng/mL
same,Ke (elimination rate constant),"[1]; Salivary gland, IP",0.024 h⁻¹
same,MRT (mean residence time),"[1]; Salivary gland, IP",41.75 h
same,Tmax (time to peak concentration),"[1]; Salivary gland, IP",3.00 h
same,Vz/F (volume of distribution),"[1]; Salivary gland, IP",2.2 L/kg
same,t1/2 (half-life),"[1]; Salivary gland, IP",29.33 h
same,AUC (area under the concentration-time curve to infinity),"[1]; Salivary gland, IV",26182 ng·h/mL
same,AUCt (area under the concentration-time curve),"[1]; Salivary gland, IV",23604 ng·h/mL
same,CL/F (clearance),"[1]; Salivary gland, IV",0.633 mL/min/kg
same,Cmax (peak concentration),"[1]; Salivary gland, IV",1258 ng/mL
same,Ke (elimination rate constant),"[1]; Salivary gland, IV",0.048 h⁻¹
same,MRT (mean residence time),"[1]; Salivary gland, IV",19.56 h
same,Tmax (time to peak concentration),"[1]; Salivary gland, IV",1.00 h
same,Vz/F (volume of distribution),"[1]; Salivary gland, IV",0.797 L/kg
same,t1/2 (half-life),"[1]; Salivary gland, IV",14.46 h
same,AUC (area under the concentration-time curve to infinity),"[1]; Spleen, IP",6586 ng·h/mL
same,AUCt (area under the concentration-time curve),"[1]; Spleen, IP",5011 ng·h/mL
same,CL/F (clearance),"[1]; Spleen, IP",2.53 mL/min/kg
same,Cmax (peak concentration),"[1]; Spleen, IP",253 ng/mL
same,Ke (elimination rate constant),"[1]; Spleen, IP",0.031 h⁻¹
same,MRT (mean residence time),"[1]; Spleen, IP",31.38 h
same,Tmax (time to peak concentration),"[1]; Spleen, IP",0.17 h
same,Vz/F (volume of distribution),"[1]; Spleen, IP",4.868 L/kg
same,t1/2 (half-life),"[1]; Spleen, IP",22.22 h
same,AUC (area under the concentration-time curve to infinity),"[1]; Spleen, IV",6838 ng·h/mL
same,AUCt (area under the concentration-time curve),"[1]; Spleen, IV",4686 ng·h/mL
same,CL/F (clearance),"[1]; Spleen, IV",2.43 mL/min/kg
same,Cmax (peak concentration),"[1]; Spleen, IV",195 ng/mL
same,Ke (elimination rate constant),"[1]; Spleen, IV",0.027 h⁻¹
same,MRT (mean residence time),"[1]; Spleen, IV",38.00 h
same,Tmax (time to peak concentration),"[1]; Spleen, IV",8.00 h
same,Vz/F (volume of distribution),"[1]; Spleen, IV",5.353 L/kg
same,t1/2 (half-life),"[1]; Spleen, IV",25.37 h
same,tumor growth (tumor volume),[2],significantly retarded tumor growth
same,number of cells undergoing apoptosis (TUNEL),[3],no difference
